EBNA-1 inh = blocks EBNA-1 binding to DNA | AID 1950 | EBNA-1 DNA binding, fluorescence polarization | 0.34% of 300,000 active | inhibition, % at 14.8 µM; in the data active = inhibition above about 28%
PABP1 MLLE inh = blocks PAM2 peptide binding to the PABP1 MLLE domain; P11940; GST-MLLE / FITC-PAM2 fluorescence polarization; inhibition, % at 20 µM; 0.36% of 360,000 active; AID 588489; in the data active = inhibition above about 35%, passing the limit was not always enough;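 note: plate controls were DMSO wells with GST-MLLE for no effect and wells lacking GST-MLLE protein for full effect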
eIF4H inh = inhibitors of RNA binding by human eIF4H; Q15056; eIF4H fluorescence polarization binding assay; inhibition, % at 35 µM; 0.94% of 290,000 active; AID 2012;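 note: calls also rest on retests at 20 µM and on dose response follow-up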
ZTA counter = blocks Epstein-Barr virus ZTA, an EBNA-1 counter-screen | inhibition, % at 11 µM | AID 2234 | P03206 | 0.15% of 320,000 active | ZTA-DNA binding, fluorescence polarization; in the data active = inhibition above about 33%
Target sequence (P03206 whole entry, looked up): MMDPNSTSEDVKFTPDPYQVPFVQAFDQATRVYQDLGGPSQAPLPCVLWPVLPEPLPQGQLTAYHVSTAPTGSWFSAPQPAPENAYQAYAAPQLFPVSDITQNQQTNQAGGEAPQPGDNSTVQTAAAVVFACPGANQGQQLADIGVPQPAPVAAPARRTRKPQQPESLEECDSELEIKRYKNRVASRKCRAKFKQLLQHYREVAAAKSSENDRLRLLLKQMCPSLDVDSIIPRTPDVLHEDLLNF
HCV NS3 hel inh = inhibitors of Hepatitis C virus NS3 helicase; NS3 helicase DNA unwinding, Cy5 molecular beacon fluorescence; AID 1800; inhibition, % at 10.9 µM; 0.56% of 290,000 active;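 active = inhibition above the mean of all tested compounds plus 3 SD, set per campaign, cut at about 35% in these data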;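 note: 0% = DMSO wells and 100% = thioflavine S control wells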
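Test system: hepatitis C virus NS3 helicase domain fragment enzyme. Also added: annealed dual-labelled DNA beacon duplex, ATP-started. Timing: 60 min unwinding reaction at 25 °C after ATP addition. Technique: Cy5 fluorescence. Measure: % inhibition of unwinding.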
PABP polyA inh = PABP-poly(A) binding inhibition | 1% of 290,000 active | PABP-poly(A) RNA binding, fluorescence polarization | inhibition, % at 35 µM | P11940;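 note: calls also rest on retests at 20 µM and on dose response follow-up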
NS3 hel confirm = HCV NS3 helicase inhibition, confirmation assay | shares compounds with HCV NS3 hel inh | NS3 helicase DNA unwinding, Cy5 molecular beacon fluorescence | inhibition, % at 10.9 µM | 31% of 1,600 active | AID 1943;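 active = inhibition above the mean of all tested compounds plus 3 SD, cutoff set per campaign, cut at about 36% in these data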
DNA FID counter = displaces DNA intercalator in HCV helicase counter-screen | shares compounds with HCV NS3 hel inh | DNA fluorescent intercalator displacement, fluorescence | inhibition, % at 7.9 µM | 4% of 1,600 active; in the data active = inhibition above about 37%;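 note: 0% = vehicle and 100% = reference compound; higher means more displacement of ethidium bromide from the DNA hairpin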
FID counter DR = DNA intercalator displacement in dose response. shares compounds with HCV NS3 hel inh. fluorescent intercalator displacement from DNA, fluorescence. IC50, µM. 120 tested, under 10 active
* = called active by the depositor; u = inconclusive; x = no result given. Most compounds without a hit are left out; they make up all but 2.1% or so of the library. Unless noted, the rule behind the calls is not given here.

SMILES	EBNA-1 inh	PABP1 MLLE inh	eIF4H inh	ZTA counter	HCV NS3 hel inh	PABP polyA inh	NS3 hel confirm	DNA FID counter	others
Cc1ccc(N2C(=O)/C(=C/c3ccc(CN(CCC#N)S(C)(=O)=O)o3)C(=O)NC2=S)cc1C	-4.2	x	19.8	6.9	44.1*	25.4	65.6*	24.2
CN(C)C1C(=O)C(C(N)=O)=C(O)C2(O)C(=O)C3=C(O)c4c(O)cccc4C(C)(O)C3C(O)C12 (stereo not given)	6.3	20.6	98.9*	-3.4	95.7*	100.0*	10.2	18.6
C=CCN1C(=O)/C(=C\c2ccc(N3CCOCC3)o2)C(=O)NC1=S	2.6	-199.6	u	-13.6	-8.2	-0.8	x	x
COc1ccc(N2C(=O)/C(=C/c3ccc(C)o3)C(=O)NC2=S)cc1	x	-21.8	11.5	x	-1.6	8.2	x	x
Cc1ccc(N2C(=O)NC(=O)/C(=C\C=C\c3ccco3)C2=O)cc1	-7.7	-74.9	u	17.4	41.9*	u	38.5*	19.6
Fc1ccccc1CN1Cc2ccccc2-n2nncc2C1	x	3.6	x	x	x	x	x	x
O=C1NCN(c2ccccc2)C12CCN(C(c1nnnn1C1CCCC1)C1CC1)CC2 (stereo not given)	x	-5.3	x	x	x	x	x	x
CC[C@H](C)[C@@H](C(=O)N1CCCC1c1nccs1)N(C)C(=O)[C@H](CC(C)C)N(C)C(=O)[C@H](Cc1ccc(OC)cc1)N(C)C(=O)/C=C(\C)OC (stereo not given in full)	x	2.3	x	x	x	x	x	x
CNC(=S)N(C)CCc1cc2c(c(OC)c1C=C1C(=O)NC(=O)NC1=O)OCO2	8.1	24.6	20.4	-0.2	-0.7	-6.5	x	x
Cc1ccc(N2C(=O)NC(=O)/C(=C\C=C\c3ccco3)C2=O)cc1C	-1.6	-89.5	u	19.4	38.1*	3.3	62.4*	14.8	FID counter DR=>79.4
COc1ccc(CCNCc2c(OC)ccc3ccccc23)cc1	-1.4	7.5	28.5	-6.3	-30.1	18.7	x	x
CCOc1ccc(N2C(=O)/C(=C/c3ccc(C)o3)C(=O)NC2=S)cc1	-11.5	-41.6	27.9	2.4	48.6*	22.2	69.6*	-1.5
O=C1C2CCN(CC2)C12CC2c1ccc(C(F)(F)F)cc1 (stereo not given)	-15.3	-1.4	-6.8	-6.7	38.6*	8.1	-7.9	19.6
Cc1ccc(N2C(=O)NC(=O)/C(=C/c3ccc(-c4ccc(C(=O)O)c(Cl)c4)o3)C2=O)cc1	6.4	20.5	u	0.4	39.3*	-11.5	36.5*	9.5
O=C(N/N=C/c1c(O)n(CCC2=CCCCC2)c(=O)[nH]c1=O)c1ccccc1	-8.4	-2.8	u	8.4	12.0	-10.2	x	x
Cc1ccc(-c2nc(N(C)C3CCN(C)CC3)c3ccccc3n2)cc1	-3.2	-7.6	-3.5	2.9	37.9*	-0.4	17.2	84.1*
CC1Oc2cc3c(-c4c(O)cc(O)c5c(O)c6c(cc45)OC(C)C(C)C6=O)c(O)cc(O)c3c(O)c2C(=O)C1C (stereo not given)	4.6	16.1	90.2*	-0.7	50.3*	78.7*	96.2*	64.0*
Cc1ccc(-n2c(C)cc(/C=C3/C(=O)NC(=O)N(Cc4ccco4)C3=O)c2C)cc1	4.7	-11.6	u	-0.4	63.3*	-14.7	8.2	-20.2
C=CCN1C(=O)NC(=O)/C(=C/c2c(CCN(C)C(=O)c3ccccc3)cc3c(c2OC)OCO3)C1=O	-4.3	14.2	6.5	2.9	54.3*	9.4	-31.9	-17.1
Cc1ccccc1-n1c(C)cc(/C=C2/C(=O)NC(=O)N(Cc3ccco3)C2=O)c1C	-5.3	-17.6	u	12.7	39.8*	58.9*	3.8	-14.6
O=C(CCCc1ccc(N(CCCl)CCCl)cc1)NCc1ccccc1	x	1.5	x	x	x	x	x	x
O=C1NC(=O)N(c2ccccc2)C(=O)/C1=C/C=C/c1ccco1	9.6	-76.8	u	28.1	44.9*	u	-5.3	14.4
Fc1cccc(-c2ccc3c(c2)CN(c2cccc(Cl)c2)Cc2cnnn2-3)c1	x	-14.6	x	x	x	x	x	x
Cc1cc(/C=C2\C(=O)NC(=O)N(c3cccc(F)c3)C2=O)c(C)n1-c1ccc(C(=O)O)c(Cl)c1	-0.1	-2.3	29.8	4.4	16.3	-24.7	x	x
CC(C)(C)N1C(=O)NC(=O)/C(=C\c2ccc3c(c2)CCN3CCCCl)C1=O	-1.1	-142.5	80.2	7.0	97.3*	24.6*	-11.8	3.6
SMILES	EBNA-1 inh	PABP1 MLLE inh	eIF4H inh	ZTA counter	HCV NS3 hel inh	PABP polyA inh	NS3 hel confirm	DNA FID counter	others
O=C1NC(=O)N(Cc2ccccc2)C(=O)/C1=C\C=C\c1ccco1	3.3	-85.9	u	5.3	41.9*	13.2	22.8	11.7
Cc1cc(OC(C)C(=O)NCc2cccnc2)c2c3c(c(=O)oc2c1)CCC3 (stereo not given)	-4.5	19.3	-9.8	2.8	7.2	14.0	x	x
Cc1cc(/C=C2\C(=O)NC(=O)N(Cc3ccco3)C2=O)c(C)n1-c1ccc(C(=O)O)cc1	-15.6	-48.1	41.2	-0.1	24.5	13.6	x	x
Cc1cc(/C=C2\C(=O)NC(=O)N(Cc3ccco3)C2=O)c(C)n1-c1ccc(O)cc1	3.4	-16.9	81.0	3.0	16.6	31.1	x	x
O=C1NC(=O)C(=Cc2ccc(-c3ccc(S(=O)(=O)N4CCOCC4)cc3)o2)C(=O)N1	-0.9	14.6	36.7	8.4	41.9*	9.7	-5.4	0.6
CC(C)[C@]12CC(=O)[C@H](C)[C@H]1C2	x	4.8	x	-4.2	x	x	x	x
Cc1ccc(/C=C2\C(=O)NC(=S)N(c3cccc(F)c3)C2=O)o1	10.9	-43.1	71.5	18.1	37.4*	20.1*	64.9*	5.1
CCN1CC2(COC(=O)c3ccccc3N)CCC(OC)C34C5CC6C(OC)CC(O)(C5C6OC)C(O)(C(OC)C23)C14 (stereo not given)	2.1	0.2	-0.4	0.7	6.7	1.6	x	x
C[C@H](N)CN1CCc2ccc(Br)cc21	-2.4	-3.4	x	15.9	x	x	x	x
Cc1c(CCN)ccc2c1[nH]c1ccccc12	-24.3	3.6	-3.8	-1.7	-21.6	0.3	x	x
C=CCN1C(=O)NC(=O)/C(=C/C=C/c2ccccc2)C1=O	x	-35.2	20.6	x	0.8	15.3	x	x
CN1CCC(N(C)c2ncnc3ccc(Br)cc23)CC1	x	-2.7	0.0	x	-2.6	10.3	x	x
Cc1cccc(N2C(=O)NC(=O)/C(=C\C=C\c3ccco3)C2=O)c1	8.1	-84.7	u	10.4	27.1	u	x	x
C=CCN1C(=O)/C(=C/c2ccc(Br)s2)C(=O)NC1=S	-13.7	-66.2	19.8	-3.2	46.1*	6.5	68.4*	8.8
Cc1nonc1OCCNCCNc1ccc([N+](=O)[O-])c2cccnc12	-4.2	5.4	1.8	-2.5	-0.5	2.1	x	x
